Data set [1] addresses T1, Scavenger receptor class B member 1 (Mus musculus, UniProt Q61009).
T1 sequence (Q61009 whole entry): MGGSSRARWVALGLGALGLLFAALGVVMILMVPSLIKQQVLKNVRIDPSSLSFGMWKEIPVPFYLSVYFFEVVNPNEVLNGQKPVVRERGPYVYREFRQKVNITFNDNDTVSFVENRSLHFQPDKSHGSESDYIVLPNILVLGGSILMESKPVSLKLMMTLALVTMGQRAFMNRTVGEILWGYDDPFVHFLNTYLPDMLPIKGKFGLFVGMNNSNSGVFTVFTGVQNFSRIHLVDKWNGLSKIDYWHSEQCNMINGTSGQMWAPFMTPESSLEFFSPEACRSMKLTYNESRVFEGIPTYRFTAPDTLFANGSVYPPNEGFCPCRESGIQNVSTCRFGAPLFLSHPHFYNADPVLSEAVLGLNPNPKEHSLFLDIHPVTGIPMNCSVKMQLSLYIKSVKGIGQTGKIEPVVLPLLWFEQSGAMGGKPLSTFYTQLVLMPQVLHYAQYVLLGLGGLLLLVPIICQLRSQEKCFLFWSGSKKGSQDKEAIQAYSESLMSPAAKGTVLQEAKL
As to the kind of experiment: Inhibition of mouse SR-B1 overexpressed in CHO cells assessed as inhibition of transfer of the fluorescent lipid DiI from HDL particles to cells after 3 hrs. In kind it is cell-based. In short, it runs like this: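 Primary assay: uptake of fluorescent lipid DiI from DiI-labeled HDL particles into IdlA[mSR-BI] cells, i.e. CHO cells overexpressing mouse SR-BI. Read-out is cell-associated DiI fluorescence. Compounds that quenched DiI-HDL fluorescence in a dose-dependent manner were excluded by counterscreen. 1 μM BLT-1 served as positive control.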

Data set [2] can be described thus: Aqueous solubility of the compound in PBS at pH 7.4 with 1 % DMSO after 24 hrs by UPLC-MS analysis. In kind it is physicochemical. Conditions: for solubility: buffer, pH 7.4, 24 h; for solubility at 24 h: PBS with 1% DMSO, pH 7.4.
The subject of data set [3] is CHO. As to the kind of experiment: Cytotoxicity against CHO cells after 24 hrs by CellTiterGlo assay. In kind it is cell-based, Cricetulus griseus. As to conditions: chinese hamster. In a few lines:
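IdlA[mSR-BI] cells (CHO overexpressing mouse SR-BI) incubated with compound for 24 h; cellular ATP levels read by CellTiter-Glo luminescence.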
For orientation: In ATP-based viability assays light output follows the ATP content of the culture.

Data set [4] can be described thus: Plasma protein binding in mouse at 5 uM after 5 hrs by equilibrium dialysis. In kind it is ADME, cell-free. As to conditions: read-out: PPB (converted). In a few lines: (§1)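 Fraction bound to plasma proteins measured separately in human and mouse plasma.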
On the technique in general: In equilibrium dialysis only unbound substance equilibrates across the membrane.

For data set [5], the target named is T1, Scavenger receptor class B member 1. The data set is described as follows: Activity at mouse SR-B1 overexpressed in CHO cells assessed as enhancement of binding of ALexa-488-labeled HDL particles to cells after 3 hrs.
Data set [6] has as its target T2, Scavenger receptor class B member 1 (Mus musculus) (UniProt Q61009).
T2 sequence (whole entry): T1 sequence (Q61009 whole entry)
The data set is described as follows: Inhibition of mouse SR-B1 overexpressed in CHO cells assessed as inhibition of receptor-mediated Alexa-594-labeled transferrin endocytosis up to 35 uM. In kind it is cell-based. In short, it runs like this: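 Receptor-mediated endocytosis in IdlA[mSR-BI] cells followed by uptake of Alexa-594-labeled transferrin, compound tested at concentrations up to 35 μM.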

Data set [7] in a line: Plasma protein binding in human at 5 uM after 5 hrs by equilibrium dialysis. Conditions: read-out: PPB (converted). The class given is ADME, cell-free. In short, it runs like this: as §1
A short description of data set [8]: Stability in human plasma assessed as compound remaining at 5 uM after 5 hrs by UPLC-MS analysis. In kind it is ADME, cell-free. As to conditions: read-out: Stability. In short, it runs like this: (§2)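 Compound incubated 5 h in human or mouse plasma; percent parent remaining determined.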
Data set [9] concerns the target T1, Scavenger receptor class B member 1. As to the kind of experiment: (§3) Inhibition of mouse SR-B1 overexpressed in CHO cells assessed as inhibition of [3H]cholesteryl ester uptake into cells after 2 to 3 hrs by liquid scintillation counting. The class given is cell-based. In short, it runs like this:
(§4)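 IdlA[mSR-BI] cells exposed to HDL carrying [³H]-labeled cholesteryl oleate ester; cellular uptake of [³H]CE measured across a compound dilution series, IC₅₀ from dose-response curve.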

The target of data set [10] is L-type calcium channel (Homo sapiens, UniProt O60840+Q01668+Q13698+Q13936). As to the kind of experiment: Inhibition of L-type calcium channel (unknown origin) at 10 uM.
Data set [11] is described as follows: Stability in mouse liver microsomes assessed as compound remaining at 1 uM after 1 hr by UHPLC-MS analysis. As to conditions: read-out: Stability. The class given is ADME. In a few lines: (§5)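 Compound incubated 1 h with mouse or human liver microsomes; percent parent remaining determined.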
In general terms: Liver microsomes are vesicles of endoplasmic reticulum, rich in cytochrome P450 enzymes.

Data set [12] can be described thus: Stability in mouse plasma assessed as compound remaining at 5 uM after 5 hrs by UPLC-MS analysis. The class given is ADME, cell-free. As to conditions: read-out: Stability. In a few lines: as §2
A short description of data set [13]: Stability in human liver microsomes assessed as compound remaining at 1 uM after 1 hr by UHPLC-MS analysis. In kind it is ADME. As to conditions: read-out: Stability. In short, it runs like this:
as §5

Data set [14] deals with T2, Scavenger receptor class B member 1 (Mus musculus). As to the kind of experiment: Inhibition of mouse SR-B1 overexpressed in CHO cells assessed as inhibition of transfer of the fluorescent lipid DiI from HDL particles to cells at 1 uM after 3 hrs. In kind it is cell-based.
Data set [15] shares this target. Described as §3. The class given is cell-based. In short, it runs like this: as §4

In brackets after ≈: the same amount, converted by molar mass. Activity calls are given as the source filed them. No cut-off for these calls is given here. Where only a bound is given, the exact number is not on record here.

A word on the IC50: it is the concentration at which inhibition is half-maximal. By solubility is commonly meant how much of the substance goes into solution per volume. Lower therefore signals a poorly soluble substance. As for `C[C@@H]1CN([C@H](C)CO)C(=O)c2cc(NC(=O)Cc3cn(C)c4ccccc34)ccc2O[C@H]1CN(C)S(=O)(=O)c1ccc(Cl)cc1`, in data set [1], the half-inhibitory concentration (IC50) worked out at 180 nM. The solubility in data set [2] was 0.1 µM (≈ 0.0653 µg/mL). Further, the Activity entry in data set [3] is reported as “Non-toxic”.

Broadly, the EC50 is the concentration needed to bring the measured effect to its halfway point. Broadly, the inhibition is how much of the control response was suppressed. Turning to `CC(C)NC(=O)Nc1ccc2c(c1)C(=O)N([C@H](C)CO)C[C@@H](C)[C@H](CN(C)S(=O)(=O)c1ccc(Cl)cc1)O2`, the fraction unbound at 5 h, 5 µM is 0.053 in data set [4] and 0.055 in data set [7]. Besides, in data set [5], the EC50 came out at 400 nM. Further, the inhibition entry in data set [6] is “inactive”. The remaining at 5 h, 5 µM in data set [8] and in data set [12] was > 99% each time. Besides, the solubility at 24 h in [2] came to 79 µM (≈ 44.8 µg/mL). Further, in [9], the IC50 was determined as 250 nM. Besides, the Activity entry in [3] was “Non-toxic”. Moreover, in [10], the inhibition at 10 µM came out at 19%. In addition, the remaining at 1 h, 1 µM is 25% in data set [11] and 10% in data set [13].

On to `CCCCCCC1CCC/C1=N\NC(N)=S` (stereo not drawn), for which the inhibition in data set [14] was > 70%.

On to `COc1c(NC(=O)C(=O)c2ccc(OCCN3CCOCC3)c3ccccc23)cc(C(C)(C)C)cc1NS(C)(=O)=O` [ITX-5061], for which, in [9], the IC50 turned out to be 770 nM.

Take `C[C@H](C(=O)NC1CCCC1)N(C(=O)Cn1nnc(-c2ccc3c(c2)OCO3)n1)C1CCCCC1`: the IC50 in data set [9] is 5 nM.

`COCC(=O)n1ccc2cc(-c3csc(NC(=O)c4cc(OC)cc(OC)c4)n3)ccc21`: the solubility at 24 h in [2] was 0.57 µM (≈ 0.257 µg/mL). In addition, the inhibition entry in [15] was “Active”.

Consider `C[C@@H]1CN([C@H](C)CO)C(=O)c2cc(NC(=O)Cc3cn(C)c4ccccc34)ccc2O[C@H]1CN(C)S(=O)(=O)c1cn(C)cn1`, for which the IC50 in data set [1] turned out to be 6400 nM. In data set [2], this molecule displayed a solubility of 79 µM (≈ 49.2 µg/mL). For the same molecule, in data set [3], the Activity entry is “Non-toxic”.

For `C[C@@H]1CN([C@H](C)CO)C(=O)c2cc(NC(=O)Cc3cn(C)c4ccccc34)ccc2O[C@H]1CN(C)S(C)(=O)=O`, in [1], the half-maximal inhibitory concentration (IC50) was determined as 9900 nM. In addition, the Activity entry in data set [3] was “Non-toxic”.

On to `CC(C)NC(=O)Nc1cccc2c1O[C@@H](CN(C)S(=O)(=O)c1ccc(Cl)cc1)[C@H](C)CN([C@H](C)CO)C2=O`, for which the half-inhibitory concentration (IC50) in data set [1] is > 25000 nM. The Activity entry in data set [3] is listed as “Non-toxic”.

Turning to `C[C@@H]1CN([C@H](C)CO)C(=O)c2cc(NC(=O)Cc3cn(C)c4ccccc34)ccc2O[C@H]1CN(C)CC1CCCCC1`, the IC50 in data set [1] was 9200 nM. The Activity entry in [3] was “Non-toxic”.

In the case of `C[C@@H]1CN([C@H](C)CO)C(=O)c2cc(NC(=O)NC3CCCCC3)ccc2O[C@H]1CN(C)S(=O)(=O)c1ccc(Cl)cc1`, the IC50 in data set [1] amounted to 350 nM. In data set [3], the Activity entry is recorded as “Non-toxic”.

Consider `C[C@@H]1CN([C@H](C)CO)C(=O)c2cc(NC(=O)CCCN(C)C)ccc2O[C@H]1CN(C)S(=O)(=O)c1ccc(Cl)cc1`, for which the IC50 in data set [1] is > 25000 nM. In addition, in [3], the Activity result was “Non-toxic”.

The record behind these values is ChEMBL document CHEMBL3400126, “Benzo-fused lactams from a diversity-oriented synthesis (DOS) library as inhibitors of scavenger receptor BI (SR-BI)-mediated lipid uptake” (Bioorg Med Chem Lett, 2015).
